From PubChem BioAssay
NPY Y2 blocker – NPY-Y2 receptor antagonists, primary screen, cell-based | Neuropeptide Y receptor type 2 (Homo sapiens), P49146 | NPY-Y2 expressing cells, antagonist mode | inhibition, % at 2.7 µM | 0.99% of 140,000 active | AID 793, 2007; in the data active = inhibition above about 17%;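 also: 0% = vehicle with agonist challenge and 100% = reference antagonist with challenge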
Target sequence (P49146 whole entry, looked up): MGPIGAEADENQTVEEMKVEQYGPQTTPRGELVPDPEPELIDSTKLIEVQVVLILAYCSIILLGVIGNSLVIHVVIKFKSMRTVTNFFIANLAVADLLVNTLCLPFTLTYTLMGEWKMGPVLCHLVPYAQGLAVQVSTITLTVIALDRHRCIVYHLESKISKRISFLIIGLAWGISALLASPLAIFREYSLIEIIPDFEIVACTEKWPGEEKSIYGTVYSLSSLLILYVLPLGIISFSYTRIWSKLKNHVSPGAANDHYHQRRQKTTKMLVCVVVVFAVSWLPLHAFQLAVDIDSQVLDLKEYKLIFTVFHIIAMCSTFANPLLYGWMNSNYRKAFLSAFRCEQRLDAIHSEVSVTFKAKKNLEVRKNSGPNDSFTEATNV
Furin inhibitor – human furin inhibitors, primary screen, biochemical, fluorescence intensity. P09958. purified furin, fluorogenic substrate cleavage. inhibition, % at 20 µM or 30 µM. 0.061% of 220,000 active; in the data active = inhibition above about 25%
NPY Y1 blocker – NPY-Y1 receptor antagonists, primary screen, cell-based; Neuropeptide Y receptor type 1 (Homo sapiens), P25929; AID 1040, 2008; 1% of 200,000 active; inhibition, % at 3.6 µM; HEK293-CNG Y1 cells, membrane potential fluorescence; NPY at EC95, then isoproterenol;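 active = inhibition above the campaign mean inhibition of all tested compounds plus 3 SD, cut at about 20% in these data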;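 also: 0% = DMSO wells given NPY plus isoproterenol and 100% = isoproterenol alone without NPY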
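Test system – HEK293 Y1/CNG channel cell line · Also added – NPY agonist 25 nM, then isoproterenol 1 µM plus Ro 20-1724 25 µM · Compound dosing – one concentration, 3.6 µM, in 0.4% DMSO · Schedule – compound incubation 1 h at room temperature, readout 45 min post-stimulation · Technique – fluorescence, membrane potential probe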
NPY1 pot ag – NPY-Y1 receptor potentiators or agonists, primary screen, cell-based; AID 1304, 2008; Neuropeptide Y receptor type 1 (Homo sapiens), P25929; activation, % at 3.6 µM; 0.37% of 220,000 active; NPY-Y1 expressing cells, potentiator/agonist activation; in the data active = activation above about 33%, passing the limit was not always enough;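 also: cells stimulated with NPY at EC10 then isoproterenol at EC100; 0% = low agonist plus stimulus and 100% = saturating agonist plus stimulus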
NPY-Y2 PAM-ag – NPY-Y2 potentiators or agonists, primary screen, cell-based. Neuropeptide Y receptor type 2 (Homo sapiens), P49146. cells expressing NPY-Y2, potentiator/agonist read-out. 0.45% of 220,000 active. activation, % at 3.6 µM. AID 1359, 2008; in the data active = activation above about 27%;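 also: cells stimulated with NPY near EC25 plus isoproterenol at EC100; 0% = vehicle plus submaximal agonist and 100% = vehicle plus saturating agonist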
Cl transport mod – KCC2 cotransporter modulators, thallium flux, primary screen, cell-based, HEK293 KCC2, FluoZin-2 fluorescence, MLSMR; KCC2 cells, thallium flux FluoZin-2 fluorescence; 2.2% of 190,000 active; B-score of Tl+ flux slope (higher = more flux/activation; lower = inhibition) at 10 µM; Solute carrier family 12 member 5 (Homo sapiens), Q9H2X9; AID 1456, 2008;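 active = thallium flux slope and its plate-corrected score both differing from the plate sample mean at a set confidence after two filtering rounds, in either direction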;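 also: slope of fluorescence scaled to starting intensity during 10 to 20 s after thallium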
* = called active by the depositor; i = inactive; · = no result given. Shown are actives, neighbours in structure and some others; about 3.7% of the full set was active somewhere.

SMILES	NPY Y2 blocker	Furin inhibitor	NPY Y1 blocker	NPY1 pot ag	NPY-Y2 PAM-ag	Cl transport mod
CCc1cc(=O)oc2cc3occ(-c4ccc(OC)c(F)c4)c3cc12	13	-13	2	-25	-5	-0.011
Cc1onc(-c2c(Cl)cccc2Cl)c1C(N)=S	·	-21	1	11	10	-0.27
COc1ccc(C)cc1NC(=O)C(NC(=O)c1cc(OC)c(OC)c(OC)c1)C(C)C (configuration not stated)	·	-12	8	10	-2	1.2
C=CC(=O)NC(C)(C)CCN1CCOCC1	·	-23	4	-12	-11	-0.63
O=C(COc1ccccc1)NNc1nc2c(F)cc(F)cc2s1	·	-3	0	-20	-18	0.59
COCCn1c(SC(C)C(=O)Nc2ccc(Cl)cn2)nnc1-c1ccncc1 (configuration not stated)	·	-19	0	8	-11	1
CC(C)(C)n1nnnc1C(c1cccs1)N(Cc1ccccc1)Cc1ccco1 (configuration not stated)	20*	-10	27*	-10	-10	0.22
O=C(NC(=S)Nc1nc2ccccc2s1)c1cccs1	0	-8	-1	5	2	72*
O=C(COc1ccc2ccccc2c1)NNC(=O)c1ccc([N+](=O)[O-])cc1	·	-30	6	-3	-3	-2.8
O=C(c1ccccn1)N(Cc1ccco1)C1(C(=O)NC2CCCC2)CCCCC1	53*	-19	34*	0	-7	0.69
CCn1c(Cn2nnc(-c3ccccc3)n2)nnc1SCC(=O)Nc1ccc(C(C)=O)cc1	-9	-11	-20	46*	47*	0.64
COc1ccccc1N1CCN(Cc2cc(Br)c(O)c3ncccc23)CC1	2	-13	1	-5	-4	7.2*
O=C(Cn1nc(Cc2ccncc2)c2ccccc2c1=O)N1CCc2ccccc2C1	2	-6	-3	-9	5	-3.7*
Cc1ccc(C)c(OCC(O)CN2CCCCC2C)c1 (configuration not stated)	2	-16	-10	101*	80*	0.28
Cc1ccc(-n2ncc3c(=O)[nH]c(SCC(=O)N4CCOCC4)nc32)cc1	-1	-14	3	-9	16	-0.22
COC(=O)CCN1CCc2cc(N=Nc3ccc([N+](=O)[O-])cc3)ccc21	·	-11	·	35	-2	0.028
c1ccc(CCN(Cc2ccccc2)C2CCN(C3CCCC3)CC2)cc1	·	-30	21*	-14	-48	-1.5
O=C(NC1CCCCC1)C(c1ccc2ncccc2c1)N(Cc1ccccc1)C(=O)c1cccs1 (configuration not stated)	25*	-4	24*	-1	-27	·
CC(C)CC(=O)Nc1c2c(nn1-c1ccc(F)cc1)CSC2	3	9	-4	93*	100*	0.55
CCC(C)NC(=O)CCC(=O)Nc1ccc2nc(N3CC(C)CC(C)C3)cc(C)c2c1 (configuration not stated)	·	-12	9	6	4	0.23
O=C(N/N=C/c1ccccc1)c1n[nH]c2c1CCCC2	·	-29	0	10	23	-0.03
Cc1ncsc1CCC(=O)N1CCCC(C(=O)c2ccc3c(c2)OCO3)C1 (configuration not stated)	·	-4	2	-2	13	0.42
COCCN(Cc1cc2cc3c(cc2nc1Cl)OCO3)C(=O)c1ccc(C)cc1	·	-21	1	2	-7	0.03
Cc1cc(C)c2nc(SCC(=O)NCCC3=CCCCC3)cc(C)c2c1	5	-29	-4	-3	-3	12*
c1ccc2c(N3CCCCC3)nc(N3CCCC3)nc2c1	32*	-9	56*	-53	-29	-0.0077
SMILES	NPY Y2 blocker	Furin inhibitor	NPY Y1 blocker	NPY1 pot ag	NPY-Y2 PAM-ag	Cl transport mod
N#Cc1c(-c2ccccc2)nc(SCC(=O)Nc2ccccc2)[nH]c1=O	6	-15	4	-22	8	-4.8*
Cn1c(=O)c2cc(S(=O)(=O)N3CCOCC3)ccc2n(C)c1=O	4	-8	0	5	9	-0.11
CC(C)(C)CC(=O)Nc1nnc(SCC(=O)Nc2ccccc2F)s1	·	-26	21*	-1	-16	-0.58
COc1cccc(S(=O)(=O)NCc2ccc(C(=O)Nc3ccc(Cl)c(Cl)c3)cc2)c1	1	-20	-12	44*	23	-0.04
COCCNC(=O)C(c1ccc(C)o1)N(Cc1ccc(OC)cc1)C(=O)Cn1nnc2ccccc21 (configuration not stated)	1	-4	-6	3	0	1.6
Nc1ccc(S(=O)(=O)C(F)(F)F)cc1N	·	-18	4	12	0	-0.013
Fc1ccc(Cn2c(-c3cscn3)nc3ccccc32)c(Cl)c1	5	-15	13	-16	4	-0.37
Cc1ccn2c(Nc3ccccc3C)c(-c3ccccn3)nc2c1	·	-25	-3	41*	30*	-0.048
Nc1c2ccccc2nc2ccccc12	·	-68	·	64*	51*	-0.87
COc1ccc(-c2nnc(NC(=O)c3ccc(S(=O)(=O)N4CCCc5ccccc54)cc3)o2)cc1	3	-29	3	-6	8	12*
COc1ccccc1CN(Cc1nc2ccccc2c(=O)[nH]1)C(=O)Nc1ccc(C)cc1	2	-17	-2	10	19	·
COc1ccc(NC(=S)NC(=O)CC(C)C)c(OC)c1	·	-2	2	-16	-11	0.94
CCCn1nnc(NC(=O)c2ccc(-c3cccc(Cl)c3)o2)n1	3	-12	3	20	-18	-1.5
COCCN(Cc1nc(C2(c3ccc(C)cc3)CCCC2)no1)C(C)C	·	-12	3	11	-10	-1.4
COc1ccccc1NC(=O)CSc1nnc(CNC(=O)c2ccco2)o1	3	-19	-6	-7	3	·
O=C(O)c1ccc(NC(=S)NC(NC(=O)c2ccco2)C(Cl)(Cl)Cl)cc1 (configuration not stated)	3	-17	4	-5	6	0.31
CC1OC(Nc2cccc3ccccc23)C(O)C(O)C1O (configuration not stated)	2	-11	0	-11	7	·
CN1CCN(c2ccc(NC(=O)c3ccc(-c4ccc(Br)cc4)o3)cc2)CC1	·	3	0	41*	32*	-4.6
